Test results from ChEMBL document CHEMBL5653631, “A Potent and Selective ULK1 Inhibitor Suppresses Autophagy and Sensitizes Cancer Cells to Nutrient Stress” (iScience, 2018).

Key:
[1] = molecular target: Serine/threonine-protein kinase Nek6 (Homo sapiens) (UniProt Q9HC98); assay: Inhibition of human recombinant NEK6 at 500 nM related to control ULK1
[2] = molecular target: Wee1-like protein kinase 2 (Homo sapiens) (UniProt P0C1S8); assay: Inhibition of human recombinant Wee1B at 15 nM related to control ULK1
Sequence of Wee1-like protein kinase 2 (Homo sapiens) (P0C1S8 whole entry, looked up): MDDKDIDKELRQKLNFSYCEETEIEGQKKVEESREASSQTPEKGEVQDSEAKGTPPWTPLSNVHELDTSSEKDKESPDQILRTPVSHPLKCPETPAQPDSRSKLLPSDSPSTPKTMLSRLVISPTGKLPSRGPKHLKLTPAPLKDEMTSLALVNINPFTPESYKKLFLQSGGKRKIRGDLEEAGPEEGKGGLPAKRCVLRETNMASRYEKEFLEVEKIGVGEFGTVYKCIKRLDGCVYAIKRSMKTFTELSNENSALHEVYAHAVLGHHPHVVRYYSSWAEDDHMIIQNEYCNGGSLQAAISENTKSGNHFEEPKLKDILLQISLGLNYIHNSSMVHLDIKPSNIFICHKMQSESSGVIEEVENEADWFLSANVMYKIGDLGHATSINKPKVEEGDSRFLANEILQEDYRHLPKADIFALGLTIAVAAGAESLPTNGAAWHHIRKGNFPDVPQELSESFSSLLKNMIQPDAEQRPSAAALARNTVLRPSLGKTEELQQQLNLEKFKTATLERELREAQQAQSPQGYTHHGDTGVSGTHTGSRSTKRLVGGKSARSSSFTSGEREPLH

[3] = molecular target: T1, Bone morphogenetic protein receptor type-2 (Homo sapiens) (UniProt Q13873); assay: Inhibition of human recombinant BMPR2 at 15 nM in presence of ATP by radiometric assay relative to control
T1 sequence (whole entry): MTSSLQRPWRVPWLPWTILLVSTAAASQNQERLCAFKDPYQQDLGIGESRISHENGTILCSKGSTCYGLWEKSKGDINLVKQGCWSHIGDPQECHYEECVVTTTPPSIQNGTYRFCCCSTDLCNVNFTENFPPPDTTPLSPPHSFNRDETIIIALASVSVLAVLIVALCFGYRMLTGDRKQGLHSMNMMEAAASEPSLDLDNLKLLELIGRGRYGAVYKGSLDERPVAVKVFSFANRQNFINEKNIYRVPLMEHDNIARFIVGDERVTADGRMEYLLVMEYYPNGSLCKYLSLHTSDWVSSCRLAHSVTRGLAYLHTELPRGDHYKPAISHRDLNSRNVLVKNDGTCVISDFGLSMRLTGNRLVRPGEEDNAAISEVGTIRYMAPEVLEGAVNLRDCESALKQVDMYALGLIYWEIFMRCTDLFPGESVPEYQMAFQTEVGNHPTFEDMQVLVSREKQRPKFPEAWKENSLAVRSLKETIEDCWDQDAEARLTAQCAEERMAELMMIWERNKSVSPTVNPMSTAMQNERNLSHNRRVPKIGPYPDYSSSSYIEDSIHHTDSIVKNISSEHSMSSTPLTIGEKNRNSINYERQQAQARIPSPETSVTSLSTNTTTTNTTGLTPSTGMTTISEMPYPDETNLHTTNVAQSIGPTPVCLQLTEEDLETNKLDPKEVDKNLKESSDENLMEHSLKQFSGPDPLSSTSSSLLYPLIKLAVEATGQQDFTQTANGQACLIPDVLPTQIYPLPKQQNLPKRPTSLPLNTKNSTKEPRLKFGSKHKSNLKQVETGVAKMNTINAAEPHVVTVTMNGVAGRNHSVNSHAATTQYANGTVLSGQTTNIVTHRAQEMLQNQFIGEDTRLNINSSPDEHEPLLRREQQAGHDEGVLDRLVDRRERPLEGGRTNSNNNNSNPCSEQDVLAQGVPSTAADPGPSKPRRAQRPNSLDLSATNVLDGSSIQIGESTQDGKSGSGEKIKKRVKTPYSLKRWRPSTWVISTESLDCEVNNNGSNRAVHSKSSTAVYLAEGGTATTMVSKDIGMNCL
Outline: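 Part of a radiometric in vitro activity panel of 327 recombinant human kinases. Each kinase was tested in duplicate at one inhibitor concentration. Activity remaining was expressed as a percentage of the vehicle control, and percent inhibition was taken as 100 minus that value.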

[4] = molecular target: T2, Eukaryotic translation initiation factor 2-alpha kinase 3 (Homo sapiens) (UniProt Q9NZJ5); assay: Inhibition of human recombinant PEK at 15 nM in presence of ATP by radiometric assay relative to control
T2 sequence (whole entry): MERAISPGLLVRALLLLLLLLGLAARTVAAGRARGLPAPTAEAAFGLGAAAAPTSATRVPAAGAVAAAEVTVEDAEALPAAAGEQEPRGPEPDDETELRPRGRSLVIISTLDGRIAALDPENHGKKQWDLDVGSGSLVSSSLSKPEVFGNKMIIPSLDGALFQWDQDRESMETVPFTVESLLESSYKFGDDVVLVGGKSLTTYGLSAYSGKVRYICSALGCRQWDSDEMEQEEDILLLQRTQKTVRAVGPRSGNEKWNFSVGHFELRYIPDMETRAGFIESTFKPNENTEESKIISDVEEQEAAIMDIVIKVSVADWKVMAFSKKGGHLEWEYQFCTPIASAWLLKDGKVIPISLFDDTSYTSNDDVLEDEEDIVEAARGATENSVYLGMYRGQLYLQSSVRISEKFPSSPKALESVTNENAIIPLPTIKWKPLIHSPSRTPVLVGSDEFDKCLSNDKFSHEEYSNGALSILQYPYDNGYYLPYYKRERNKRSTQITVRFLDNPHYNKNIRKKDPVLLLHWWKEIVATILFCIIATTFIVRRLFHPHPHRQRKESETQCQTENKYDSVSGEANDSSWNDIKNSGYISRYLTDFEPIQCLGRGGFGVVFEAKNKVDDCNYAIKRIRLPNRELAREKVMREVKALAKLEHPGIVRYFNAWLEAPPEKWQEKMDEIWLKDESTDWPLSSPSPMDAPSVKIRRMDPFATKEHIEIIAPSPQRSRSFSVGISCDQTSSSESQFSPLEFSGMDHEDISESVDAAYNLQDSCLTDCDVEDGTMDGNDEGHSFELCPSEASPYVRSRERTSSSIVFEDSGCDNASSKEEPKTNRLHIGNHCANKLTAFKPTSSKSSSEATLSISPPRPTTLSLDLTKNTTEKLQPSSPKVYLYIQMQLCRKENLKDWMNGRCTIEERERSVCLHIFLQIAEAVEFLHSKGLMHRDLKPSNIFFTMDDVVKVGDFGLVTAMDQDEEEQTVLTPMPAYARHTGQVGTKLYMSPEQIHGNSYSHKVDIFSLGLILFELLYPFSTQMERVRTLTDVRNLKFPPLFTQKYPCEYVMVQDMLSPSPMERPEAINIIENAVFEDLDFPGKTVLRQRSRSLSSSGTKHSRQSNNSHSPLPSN

[5] = molecular target: Cyclin-dependent kinase 9 (Homo sapiens) (UniProt P50750); assay: Inhibition of human recombinant CDK9 at 40 nM related to control ULK1
Sequence of Cyclin-dependent kinase 9 (Homo sapiens) (P50750 whole entry): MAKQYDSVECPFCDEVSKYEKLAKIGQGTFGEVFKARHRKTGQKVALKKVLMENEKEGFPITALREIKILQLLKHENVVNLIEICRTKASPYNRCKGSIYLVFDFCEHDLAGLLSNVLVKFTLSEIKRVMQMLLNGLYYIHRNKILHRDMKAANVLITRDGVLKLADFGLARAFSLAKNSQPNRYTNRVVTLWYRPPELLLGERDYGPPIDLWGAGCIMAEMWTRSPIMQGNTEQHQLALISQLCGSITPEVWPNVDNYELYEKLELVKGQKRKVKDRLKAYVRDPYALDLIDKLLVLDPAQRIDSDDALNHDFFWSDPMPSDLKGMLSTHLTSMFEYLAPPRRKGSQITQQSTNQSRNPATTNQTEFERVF

Sequence of Serine/threonine-protein kinase Nek6 (Homo sapiens) (Q9HC98 whole entry): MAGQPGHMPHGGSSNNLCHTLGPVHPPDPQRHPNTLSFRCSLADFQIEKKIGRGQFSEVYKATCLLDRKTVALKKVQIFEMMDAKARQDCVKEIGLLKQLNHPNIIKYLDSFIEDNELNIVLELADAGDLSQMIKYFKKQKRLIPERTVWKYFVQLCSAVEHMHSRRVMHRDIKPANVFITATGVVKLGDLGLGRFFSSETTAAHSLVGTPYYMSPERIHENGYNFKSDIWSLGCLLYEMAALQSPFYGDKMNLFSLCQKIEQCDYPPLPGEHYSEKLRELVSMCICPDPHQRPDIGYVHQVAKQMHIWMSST

## CNC(=O)c1ccccc1Oc1nc(Nc2cc(OC)c(OC)c(OC)c2)ncc1Br
[1]
  fold change (FC): 0

## CC(C)[C@H](NC(=O)c1cc(-c2cnn3cc(-c4ccc(OCCN5CCCCC5)cc4)cnc23)cs1)C(F)(F)F
[2]
  fold change (FC): 0.13
[3]
  inhibition: 5%
[4]
  inhibition: 0%

## O=C(N[C@@H](C1CC1)C(F)(F)F)c1cc(-c2cnn3cc(-c4ccc(F)cc4)cnc23)cs1
[5]
  fold change (FC): 0
